Consider four molecules from publication PMC5503752 (Biophysical chemistry, 2017).

Read-outs that look alike come from different tables or passages of the source.

The subject of test [1] is sites III and IV of CaM bound to the NaV1.2 IQ motif. Kind of test: Simulation of calcium binding to CaM bound to the NaV1.2 IQ motif. In short, it runs like this:
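Calcium binding to sites III and IV of IQ-bound CaM was simulated by thermodynamic linkage. Inputs were earlier-measured calcium-binding energies of CaM alone (ΔG1 −7.76, ΔG2 −15.92 kcal/mol) and the apo-versus-Ca2+ difference in IQ binding. The simulation used a total free energy of −13.99 kcal/mol and the same cooperativity as free CaM.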

In test [2] the test system is CaM. The conditions noted are these: absence of IQ motif; same conditions as this study; cited from earlier work.
The subject of test [3] is CaM bound to NaV1.2 IQ motif. The conditions noted are these: cited from earlier work.
The subject of test [4] is rat NaV1.2 IQ motif (residues 1901-1927) in YFP-CFP biosensor. Put plainly: CaM titrations of NaV1.2IQ YFP-CFP FRET biosensor. The test is classed as binding. The conditions noted are these: for Kd: read-out: Kd, apo CaM, apo (no CaCl2), pH 7.4, 22 °C, calculated from average ΔG. In short, it runs like this: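 Rat NaV1.2 residues 1901–1927 inserted between YFP and CFP, expressed in BL21(DE3) (IPTG, 40 h, 18 °C), used as clarified lysate. Biosensor at 0.5 nM (apo) to 5 nM (Ca2+). Titrant: paramecium-sequence CaM or its domains.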

The test system of test [5] is NaV1.2IQ biosensor. It is filed as binding, rat. The conditions noted are these: for fractional decrease/change in YFP intensity of biosensor, apo: [CaM]:[biosensor] = 10^3:1, biosensor 4 nM, excitation 430 nm, YFP 525 nm. In short, it runs like this: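 Steady-state emission spectra were recorded with 430 nm excitation, showing CFP at 475 nm and YFP at 525 nm. Samples were biosensor alone or with >10^3-fold excess apo or Ca2+-saturated CaM, CaMN or CaMC, in titration buffer at pH 7.4 and 22 °C. Spectra were buffer-subtracted, dilution-corrected and normalized to free-biosensor intensity at 525 nm. Fractional YFP decrease was taken at λmax.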

Test [6] has as its system NaV1.2 IQ motif. Also on record: species or system rat. The conditions noted are these: free [CaM] 50–100 nM (estimated). In short, it runs like this: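 Single-site fractional saturation isotherms of the IQ motif by apo or calcium-saturated CaM were simulated from the single-site binding equation. Input was the free energies measured by biosensor titration.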
For test [7], the system named is rat Nav1.2IQp. The conditions noted are these: thermodynamic linkage analysis; cited from earlier work.
Test [8] deals with IQ motifs of NaV1.2, 1.5, and 1.6. The conditions noted are these: cited from earlier work.
Test [9] concerns ryanodine receptor RyR1. The conditions noted are these: cited from earlier work.
The test system of test [10] is CaV1.2 IQ motif. The conditions noted are these: cited from earlier work.
Test [11] deals with NaV1.5 DIII-DIV linker. The conditions noted are these: cited from earlier work.

For the molecule `[Ca+2]` [calcium], in test [1] (simulation for illustration, same cooperativity as CaM alone), the “total free energy of calcium binding to sites III and IV of CaM bound to NaV1.2 IQ motif” value is -13.99 kcal/mol. Further, in [2], the “ΔG1 (printed AG1) of calcium binding to CaM alone” value is -7.76 kcal/mol and the “ΔG2 of calcium binding to CaM alone” value is -15.92 kcal/mol. For the same molecule, in test [3] (CaM bound to NaV1.2 IQ motif, NMR titration), the “calcium equivalents (ions per CaM) required for saturation” value is reported as 4. For the same molecule, the “calcium-binding affinity of sites III and IV (CaMC) in CaM-IQp complex” value in test [3] is given as “diminished”.

What is called Kd is the equilibrium constant for the complex coming apart. For the molecule Calmodulin [CaM], in test [4] ((Ca^2+)4-CaM vs apo CaM), the “ratio of Kd, (Ca^2+)4-CaM over apo CaM (higher, weaker)” value was ~ 30 fold. The Kd in [4] was 3.2 nM. Further, the “fractional decrease/change in YFP intensity of biosensor, apo” value in test [5] is listed as 36%. Besides, the “predicted occupancy of IQ motif by (Ca^2+)4-CaM at high calcium” value in [1] (10 03BCM free calcium) was ~ 68%. In addition, in test [6], the “predicted occupancy of NaV1.2 IQ motif, (Ca^2+)4-CaM” value was 37–54% and the “predicted occupancy of NaV1.2 IQ motif, apo CaM” value is 94–97%. Moreover, the “relative affinity of apo vs calcium-saturated CaM for rat Nav1.2IQp” value in [7] is listed as “binds more favorably than calcium-saturated CaM”. In addition, the “affinity for apo CaM relative to (Ca^2+)4-CaM, NaV IQ motifs” value in test [8] is listed as “higher affinity for apo CaM than (Ca^2+)4-CaM”. For the same molecule, the “effect on RyR1” value in test [9] (listed as apo CaM) is listed as “activated”. Further, the “effect on RyR1” value in [9] (listed as calcium-saturated CaM) is reported as “inhibited”. Also, in test [10], the “affinity of (Ca^2+)4-CaM relative to apo CaM for CaV1.2 IQ motif” value was “higher affinity for (Ca^2+)4-CaM than apo CaM”.

In the case of N-domain of CaM [CaMN], the “binding to NaV1.2IQ biosensor, in words” value in test [4] (CaMN, apo and 1 mM calcium) is listed as “negligible binding”. The “deflection in fluorescence intensity relative to that seen at 50 nM CaMC” value in test [5] (50 pM CaMN (so in the source) vs 50 nM CaMC) is listed as “less than 1%”. Further, in test [5], the “fractional decrease/change in YFP intensity of biosensor, apo” value is given as ~ 1%. For the same molecule, in [8] (NaV1.2, 1.5 and 1.6 IQ motifs), the “binding of CaMN to NaV IQ motifs” value is listed as “undetectable or very weak binding”.

As for C-domain of CaM [CaMC], the dissociation constant (Kd) in test [4] was 11.6 nM. In test [1] (neuronal intracellular Ca^2+ range centered on 10 03BCM, simulation, Fig. 7B), the “calcium-saturated CaMC bound to NaV1.2-IQ” value was 50–75%. In addition, in [11], the “affinity of CaMC for NaV1.5 DIII-DIV linker” value is reported as “micromolar affinity”.
